{"source": "ChEMBL document CHEMBL3259621", "about": "“Novel merosesquiterpene exerts a potent antitumor activity against breast cancer cells in vitro and in vivo” (Eur J Med Chem, 2014)", "key": {"[1]": {"test_system": "MCF7", "experiment": "Cell cycle arrest in human MCF7 cells assessed as accumulation at G2-M phase at 2 uM after 24 hrs by propidium iodide/RNAse staining-based FACS analysis (reference value: 8.20 %)", "format": "functional"}, "[2]": {"test_system": "MCF7", "experiment": "Cell cycle arrest in human MCF7 cells assessed as accumulation at G2-M phase at 3 uM after 24 hrs by propidium iodide/RNAse staining-based FACS analysis (reference value: 8.20 %)", "format": "functional"}, "[3]": {"test_system": "MCF7", "experiment": "Cell cycle arrest in human MCF7 cells assessed as accumulation at G0-G1 phase after 24 hrs by propidium iodide/RNAse staining-based FACS analysis", "format": "functional"}, "[4]": {"test_system": "MCF7", "experiment": "Cell cycle arrest in human MCF7 cells assessed as accumulation at […] phase after 48 hrs by propidium iodide/RNAse staining-based FACS analysis", "format": "functional"}, "[5]": {"test_system": "MCF7", "experiment": "Induction of apoptosis in human MCF7 cells assessed as early apoptotic cells at 3 uM after 48 hrs by annexin V staining-based flow cytometry (reference value: 0.205 %)", "format": "functional"}, "[6]": {"test_system": "MCF7", "experiment": "Induction of apoptosis in human MCF7 cells assessed as reduction in cyclin B1 protein expression at 2 uM by Western blotting analysis", "format": "functional, cell-based", "method_in_brief": "(§1)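 MCF-7 seeded at 5 × 10⁴/cm² and exposed at 24 h to 2 µM compound for 0, 4, 8, 16 and 24 h. Lysates separated on 12% SDS gels, transferred to nitrocellulose, blocked in 5% milk. Primary antibodies applied overnight at 4 °C, then secondary 1 h at room temperature. Detection by ECL chemiluminescence with β-actin as loading reference.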"}, "[7]": {"test_system": "MCF7", "experiment": "Induction of apoptosis in human MCF7 cells assessed as reduction in cyclin D1 protein expression at 2 uM after 4 hrs by Western blotting analysis relative to control", "format": "functional", "set-up": "scale not given: the % may be the effect or the level left", "method_in_brief": "as §1"}, "[8]": {"test_system": "MCF7", "experiment": "Induction of apoptosis in human MCF7 cells assessed as reduction in phosphorylated pRb expression at 2 uM after 16 hrs by Western blotting analysis relative to control", "format": "functional", "set-up": "scale not given: the % may be the effect or the level left", "method_in_brief": "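MCF-7 seeded at 5 × 10⁴ cells/cm², exposed after 24 h to 2 µM for 0, 4, 8, 16 and 24 h. Lysed in SDS sample buffer, run on 12% acrylamide gels, transferred to nitrocellulose and blocked with 5% milk. Primary antibodies overnight at 4 °C (total or phospho-pRb, β-actin), secondary 1 h at room temperature, ECL chemiluminescence detection.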"}, "[9]": {"test_system": "MCF7", "experiment": "Induction of apoptosis in human MCF7 cells assessed as reduction in c-myc expression at 2 uM after 24 hrs by Western blotting analysis relative to control", "format": "functional", "set-up": "scale not given: the % may be the effect or the level left", "method_in_brief": "as §1"}, "[10]": {"test_system": "MCF7", "experiment": "Induction of apoptosis in human MCF7 cells assessed as increase in E-cadherin expression at 1 to 2 uM after 48 hrs by FACS analysis", "format": "functional, cell-based", "method_in_brief": "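MCF-7 seeded at 5 × 10⁴/cm² and treated at 24 h with 1 or 2 µM compound for 48 h. Labelled with fluorochrome-conjugated anti-E-cadherin or anti-β-catenin antibody for 30 min at 4 °C in the dark, washed in PBS. Mean fluorescence intensity measured by FACScan flow cytometry.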"}, "[11]": {"experiment": "Antitumor activity against mouse E0771 cells allografted in C57BL/6 mouse assessed as mean tumor volume at 5 to 15 mg/kg, po measured on day 42 relative to vehicle-treated control", "format": "functional", "details": "dose mg/kg 5-15", "method_in_brief": "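C57BL/6 mice (40) injected subcutaneously in the right side with 1 × 10⁶ E0771 cells. At day 9, with tumors at 75 mm³, randomized into four groups of 10 and dosed orally six times with vehicle (1% methylcellulose) or compound at 5, 10 or 15 mg/kg. Tumor volume followed to day 42.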"}, "[12]": {"test_system": "Mus musculus", "experiment": "Toxicity in C57BL/6 mouse allografted with mouse E0771 cells assessed as hair loss at 5 to 15 mg/kg, po", "format": "organism-based", "set-up": "dose 5-15 mg/kg, route oral", "details": "in vivo", "method_in_brief": "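C57BL/6 mice (10 per group) injected subcutaneously in the right side with 1 × 10⁶ E0771 cells. At day 9, with tumours at 75 mm³, mice were randomised to oral vehicle (1% methylcellulose) or 5, 10 or 15 mg/kg on six occasions. Animals were monitored to day 42 for survival and for signs of toxicity such as hair loss or diarrhoea.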"}, "[13]": {"test_system": "MCF7", "experiment": "Cytotoxicity against human MCF7 cells after 3 days by SRB assay", "format": "functional, cell-based", "details": "MCF7, 72 h", "method_in_brief": "(§2)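 Cells seeded in quadruplicate at 5 × 10³ cells/cm². Compound added at 24 h over increasing concentrations for 3 days. Cells fixed with cold 10% TCA, stained with 0.4% sulforhodamine B in 1% acetic acid, dye solubilized in 10 mM Tris pH 10.5, OD read at 492 nm. IC50 taken by linear interpolation of the semi-log dose-response curve. DMSO below 0.1% final.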"}, "[14]": {"test_system": "T84", "experiment": "Cytotoxicity against human T84 cells after 3 days by SRB assay", "format": "functional, cell-based", "details": "T84, 72 h", "method_in_brief": "as §2"}, "[15]": {"test_system": "MDA-MB-231", "experiment": "Cytotoxicity against human MDA-MB-231 cells after 3 days by SRB assay", "format": "functional, cell-based", "details": "MDA-MB-231, 72 h", "method_in_brief": "(§3)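 Cells seeded at 5 × 10³ cells/cm² in quadruplicate and, after 24 h, treated with increasing concentrations for 3 days. Compounds diluted from DMSO stock, final DMSO <0.1% v/v. Cells were fixed with cold 10% TCA, stained with 0.4% sulforhodamine B in 1% acetic acid, and dye solubilised in 10 mM Tris-base pH 10.5. OD read at 492 nm. IC50 obtained by linear interpolation on a semi-log dose-response curve.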"}, "[16]": {"test_system": "HT-29", "experiment": "Cytotoxicity against human HT-29 cells after 3 days by SRB assay", "format": "functional, cell-based", "details": "HT-29, 72 h", "method_in_brief": "as §3"}, "[17]": {"test_system": "SW480", "experiment": "Cytotoxicity against human SW480 cells after 3 days by SRB assay", "format": "functional, cell-based", "details": "SW480, 72 h", "method_in_brief": "as §3"}, "[18]": {"experiment": "Cytotoxicity against human CCD-18Co cells after 3 days by SRB assay", "format": "cell-based", "details": "72 h", "method_in_brief": "as §3"}, "[19]": {"experiment": "Therapeutic index, ratio of IC50 for human MCF10A cells to IC50 for human MDA-MB-231 cells", "format": "cell-based, MCF-10A", "details": "MCF10A cells versus MDA-MB-231 cells, read-out: Ratio IC50"}, "[20]": {"experiment": "Therapeutic index, ratio of IC50 for human MCF10A cells to IC50 for human T47D cells", "format": "cell-based, MCF-10A", "details": "MCF10A cells versus T47D cells, read-out: Ratio IC50"}, "[21]": {"experiment": "Therapeutic index, ratio of IC50 for human CCD-18Co cells to IC50 for human HT-29 cells", "format": "cell-based", "details": "CCD-18Co cells versus HT-29 cells, read-out: Ratio IC50"}, "[22]": {"experiment": "Therapeutic index, ratio of IC50 for human CCD-18Co cells to IC50 for human RKO cells", "format": "cell-based", "details": "CCD-18Co cells versus RKO cells, read-out: Ratio IC50"}, "[23]": {"test_system": "MCF7", "experiment": "Cytotoxicity against human MCF7 cells assessed as reduction in cell viability at 2 uM after 3 days by SRB assay relative to control", "format": "functional", "method_in_brief": "(§4)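 MCF-7 seeded at high density (5 × 10⁴/cm²) and treated at 24 h with compound for 3 days, with or without 20 mM NAC. Viable cells quantified by sulforhodamine B staining, OD 492 nm. Viability reduction expressed versus untreated controls.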"}, "[24]": {"test_system": "MCF7", "experiment": "Cytotoxicity against human MCF7 cells at 1 to 3 uM after 3 days by SRB assay in presence of NAC", "format": "functional, cell-based", "method_in_brief": "as §4"}, "[25]": {"test_system": "MCF7", "experiment": "Cell cycle arrest in human MCF7 cells assessed as accumulation at G0-G1 phase at 1 uM after 24 hrs by propidium iodide/RNAse staining-based FACS analysis (reference value: 42.34 %)", "format": "functional"}}, "note": "Calls of active or inactive are those of the source. The calls are words filed in the database; no cut-off is given here."}
{"smiles": "C=C1CC[C@@H]2[C@](C)(CCC[C@]2(C)C(=O)OC)[C@H]1Cc1c(C)ccc2c1C(=O)C=CC2=O", "values": [{"measurement": "Activity", "setting": "[1]", "result": 19.25, "unit": "%"}, {"measurement": "Activity", "setting": "[2]", "result": 5.08, "unit": "%"}, {"measurement": "Activity", "setting": "[3]", "result": "Dose-dependent effect"}, {"measurement": "Activity", "setting": "[4]", "result": "Dose-dependent effect"}, {"measurement": "Activity", "setting": "[5]", "result": 19.5, "unit": "%"}, {"measurement": "Activity", "setting": "[6]", "result": "Active"}, {"measurement": "Activity", "setting": "[7]", "result": 80, "unit": "%"}, {"measurement": "Activity", "setting": "[8]", "result": 90, "unit": "%"}, {"measurement": "Activity", "setting": "[9]", "result": 80, "unit": "%"}, {"measurement": "Activity", "setting": "[10]", "result": "Active"}, {"measurement": "fold change (FC)", "setting": "[11]", "result": 2.4}, {"measurement": "Activity", "setting": "[12]", "result": "Non-toxic"}, {"measurement": "IC50", "setting": "[13]", "result": 350, "unit": "nM"}, {"measurement": "IC50", "setting": "[14]", "result": 560, "unit": "nM"}, {"measurement": "IC50", "setting": "[15]", "result": 460, "unit": "nM"}, {"measurement": "IC50", "setting": "[16]", "result": 1970, "unit": "nM"}, {"measurement": "IC50", "setting": "[17]", "result": 920, "unit": "nM"}, {"measurement": "IC50", "setting": "[18]", "result": 330, "unit": "nM"}, {"measurement": "selectivity ratio", "setting": "[19]", "result": 6.85}, {"measurement": "selectivity ratio", "setting": "[20]", "result": 5}, {"measurement": "selectivity ratio", "setting": "[21]", "result": 0.17}, {"measurement": "selectivity ratio", "setting": "[22]", "result": 0.56}, {"measurement": "viability", "setting": "[23]", "result": 46.09, "unit": "%"}, {"measurement": "Activity", "setting": "[24]", "result": "inactive"}, {"measurement": "Activity", "setting": "[25]", "result": 51.4, "unit": "%"}]}
